Assay [1] has as its system CNE-2. In words: Induction of apoptosis in human CNE2 cells assessed as early apoptotic cells level at 50 uM incubated for 24 hrs by Annexin V-FITC/PI dual staining based flow cytometry (reference value: 3.56%). Type of assay: functional. Summed up:
(§1)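 CNE2 and SMMC-7721 cells were treated for 24 h at 0, 5, 10 or 30 µM, or at 0, 10, 20 or 50 µM depending on compound. Cells were stained with Annexin V-FITC/propidium iodide and quantified by flow cytometry. Apoptotic cells were counted as AV+/PI− (lower right) plus AV+/PI+ (upper right) quadrants.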
(In general: Flow cytometry measures light scatter and fluorescence of single cells or particles in a stream.)

The subject of assay [2] is CNE-2. In words: Induction of apoptosis in human CNE2 cells assessed as viable cells level at 20 uM incubated for 24 hrs by Annexin V-FITC/PI dual staining based flow cytometry (reference value: 91.6%). The format is functional. Summed up:
as §1

The subject of assay [3] is SMMC-7721. In words: Induction of apoptosis in human SMMC7721 cells assessed as early apoptotic cells level at 10 uM incubated for 24 hrs by Annexin V-FITC/PI dual staining based flow cytometry (reference value: 1%). Type of assay: functional. Summed up: as §1
For assay [4], the system named is SMMC-7721. In words: Induction of apoptosis in human SMMC7721 cells incubated for 24 hrs by Annexin V-FITC/PI dual staining based flow cytometry. The format is functional, cell-based. Summed up: as §1
Assay [5] deals with SMMC-7721. In words: Induction of apoptosis in human SMMC7721 cells assessed as necrotic cells level at 20 uM incubated for 24 hrs by Annexin V-FITC/PI dual staining based flow cytometry (reference value: 1.18%). Type of assay: functional. Summed up: as §1
Assay [6] deals with CNE-2. In words: Induction of apoptosis in human CNE2 cells assessed as viable cells level at 50 uM incubated for 24 hrs by Annexin V-FITC/PI dual staining based flow cytometry (reference value: 91.6%). The format is functional. Summed up:
as §1

The test system of assay [7] is SMMC-7721. In words: Induction of apoptosis in human SMMC7721 cells assessed as late apoptotic cells level at 20 uM incubated for 24 hrs by Annexin V-FITC/PI dual staining based flow cytometry (reference value: 1.6%). Type of assay: functional. Summed up: as §1
The test system of assay [8] is SMMC-7721. In words: Induction of apoptosis in human SMMC7721 cells assessed as viable cells level at 20 uM incubated for 24 hrs by Annexin V-FITC/PI dual staining based flow cytometry (reference value: 96.2%). The format is functional. Summed up:
as §1

Assay [9] concerns CNE-2. In words: Induction of apoptosis in human CNE2 cells assessed as late apoptotic cells level at 50 uM incubated for 24 hrs by Annexin V-FITC/PI dual staining based flow cytometry (reference value: 1.37%). The format is functional. Summed up: as §1
Assay [10] has as its system SMMC-7721. In words: Induction of apoptosis in human SMMC7721 cells assessed as late apoptotic cells level at 10 uM incubated for 24 hrs by Annexin V-FITC/PI dual staining based flow cytometry (reference value: 1.6%). Type of assay: functional. Summed up: as §1
For assay [11], the system named is CNE-2. In words: Anticancer activity against human CNE2 cells assessed as reduction in cell viability incubated for 48 hrs MTT assay. The format is functional, cell-based. To be noted: CNE-2, 48 h. Summed up: (§2)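 MTT assay on human hepatocarcinoma SMMC-7721, lung carcinoma A549 and nasopharyngeal carcinoma CNE2 cells, with matrine as comparator and cisplatin as positive control. IC50 is the concentration that lowers optical density of treated cells by 50% versus untreated cells, given as the mean ± SD of three experiments.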
A general note: Tetrazolium dyes change colour on reduction, which living cells bring about.

In assay [12] the test system is SMMC-7721. In words: Induction of apoptosis in human SMMC7721 cells assessed as necrotic cells level at 50 uM incubated for 24 hrs by Annexin V-FITC/PI dual staining based flow cytometry (reference value: 1.18%). Type of assay: functional. Summed up: as §1
In assay [13] the test system is CNE-2. In words: Induction of apoptosis in human CNE2 cells assessed as early apoptotic cells level at 20 uM incubated for 24 hrs by Annexin V-FITC/PI dual staining based flow cytometry (reference value: 3.56%). Type of assay: functional. Summed up: as §1
For assay [14], the system named is A549. In words: Anticancer activity against human A549 cells assessed as reduction in cell viability incubated for 48 hrs MTT assay. To be noted: A549, 48 h. Type of assay: functional, cell-based. Summed up:
as §2

The subject of assay [15] is SMMC-7721. In words: Induction of apoptosis in human SMMC7721 cells assessed as late apoptotic cells level at 50 uM incubated for 24 hrs by Annexin V-FITC/PI dual staining based flow cytometry (reference value: 1.6%). Type of assay: functional. Summed up: as §1
Assay [16] deals with SMMC-7721. In words: Anticancer activity against human SMMC7721 cells assessed as reduction in cell viability incubated for 48 hrs MTT assay. The format is functional, cell-based. The note with it: SMMC-7721, 48 h. Summed up: as §2
Assay [17] concerns CNE-2. In words: Induction of apoptosis in human CNE2 cells assessed as necrotic cells level at 50 uM incubated for 24 hrs by Annexin V-FITC/PI dual staining based flow cytometry (reference value: 3.43%). Type of assay: functional. Summed up:
as §1

Assay [18] relates to SMMC-7721. In words: Induction of apoptosis in human SMMC7721 cells assessed as viable cells level at 10 uM incubated for 24 hrs by Annexin V-FITC/PI dual staining based flow cytometry (reference value: 96.2%). Type of assay: functional. Summed up: as §1
Assay [19] deals with SMMC-7721. In words: Induction of apoptosis in human SMMC7721 cells assessed as early apoptotic cells level at 20 uM incubated for 24 hrs by Annexin V-FITC/PI dual staining based flow cytometry (reference value: 1%). Type of assay: functional. Summed up:
as §1

Assay [20] deals with SMMC-7721. In words: Induction of apoptosis in human SMMC7721 cells assessed as necrotic cells level at 10 uM incubated for 24 hrs by Annexin V-FITC/PI dual staining based flow cytometry (reference value: 1.18%). The format is functional. Summed up:
as §1

The subject of assay [21] is CNE-2. In words: Induction of apoptosis in human CNE2 cells assessed as late apoptotic cells level at 20 uM incubated for 24 hrs by Annexin V-FITC/PI dual staining based flow cytometry (reference value: 1.37%). The format is functional. Summed up: as §1
In assay [22] the test system is CNE-2. In words: Induction of apoptosis in human CNE2 cells incubated for 24 hrs by Annexin V-FITC/PI dual staining based flow cytometry. Type of assay: functional, cell-based. Summed up:
as §1

Assay [23] has as its system SMMC-7721. In words: Induction of apoptosis in human SMMC7721 cells assessed as viable cells level at 50 uM incubated for 24 hrs by Annexin V-FITC/PI dual staining based flow cytometry (reference value: 96.2%). Type of assay: functional. Summed up:
as §1

The test system of assay [24] is CNE-2. In words: Induction of apoptosis in human CNE2 cells assessed as necrotic cells level at 20 uM incubated for 24 hrs by Annexin V-FITC/PI dual staining based flow cytometry (reference value: 3.43%). The format is functional. Summed up:
as §1

The subject of assay [25] is SMMC-7721. In words: Induction of apoptosis in human SMMC7721 cells assessed as early apoptotic cells level at 50 uM incubated for 24 hrs by Annexin V-FITC/PI dual staining based flow cytometry (reference value: 1%). Type of assay: functional. Summed up:
as §1

pIC50: −log10 of the molar value.

As a reminder, the pIC50 is −log10 of the IC50, conventionally taken in molar units.

With `COc1ccc2c(c1)c(/C=C1\CC[C@@H]3[C@H]4CCCN5CCC[C@@H](CN3C1=O)[C@@H]45)cn2Cc1cccc(Cl)c1`, the Activity is 45.9% in [1]; 58.7% in assay [2]; 35.6% in assay [3]; “Dose-dependent effect” in assay [4]; 2.53% in [5]; 21.2% in [6]. Also, the Activity came to 18.2% in [7]; 38.6% in assay [8]; 28.3% in assay [9]; 3.4% in assay [10]; 2.91% in assay [12]; 29.9% in [13]. For the same compound, the Activity in [15] is on record as 79.5%; in [17], 4.62%; in assay [18] it was 60.3%; in assay [19] it was 40.6%; in [20], 0.69%; in assay [21], 8.7%. Besides, the Activity entry in [22] is “Dose-dependent effect”; in [23] it was 2.15%; in assay [24] it was 2.7%; in assay [25] it was 15.5%. For the same compound, the pIC50 in assay [11] was 5.47; in [14], 5.30; in assay [16] it was 5.40.

With `COc1cccc(Cn2cccc2/C=C2\CC[C@@H]3[C@H]4CCCN5CCC[C@@H](CN3C2=O)[C@@H]45)c1`, the pIC50 was 5.15 in assay [11], 4.53 in assay [14] and 4.87 in [16].

As for `O=C1/C(=C/c2cn(Cc3ccc4ccccc4c3)c3ccc(Br)cc23)CC[C@@H]2[C@H]3CCCN4CCC[C@@H](CN12)[C@@H]34`, the values for the negative-log IC50 (pIC50) in assay [11], in assay [14] and in [16] were 4.90, 5.01 and 5.06, respectively.

With `O=C1/C(=C/c2cccn2Cc2ccccc2Br)CC[C@@H]2[C@H]3CCCN4CCC[C@@H](CN12)[C@@H]34`, the pIC50 in [11] is 4.76; in [14] it was 4.92; in [16] it was 4.82.

Take `COc1ccc2c(c1)c(/C=C1\CC[C@@H]3[C@H]4CCCN5CCC[C@@H](CN3C1=O)[C@@H]45)cn2Cc1ccc2ccccc2c1`: the pIC50 was 5.17 in assay [11], 5.13 in assay [14] and 5.16 in assay [16].

On to `O=C1/C(=C/c2cccn2Cc2ccc(F)cc2)CC[C@@H]2[C@H]3CCCN4CCC[C@@H](CN12)[C@@H]34`, for which the pIC50 in [11] was 4.58; in assay [14], 4.50; in assay [16], 4.47.

Turning to `O=C1/C(=C/c2cn(Cc3ccc(OCc4ccccc4)cc3)c3ccccc23)CC[C@@H]2[C@H]3CCCN4CCC[C@@H](CN12)[C@@H]34`, the values for the pIC50 in assay [11], in assay [14] and in [16] were 4.93, 4.90 and 5.01, respectively.

Regarding `COc1ccc(Cn2ccc3c(/C=C4\CC[C@@H]5[C@H]6CCCN7CCC[C@@H](CN5C4=O)[C@@H]67)cccc32)cc1`, the results for the negative-log IC50 (pIC50) in [11], in assay [14] and in assay [16] were 4.81, 4.55 and 4.55, respectively.

With `CC(C)(C)c1ccc(Cn2ccc3c(/C=C4\CC[C@@H]5[C@H]6CCCN7CCC[C@@H](CN5C4=O)[C@@H]67)cccc32)cc1`, the negative logarithm of the IC50 (pIC50) in assay [11] is 5.01; in assay [14], 4.81; in [16], 4.86.

For the compound `COc1cc(Cn2cc(/C=C3\CC[C@@H]4[C@H]5CCCN6CCC[C@@H](CN4C3=O)[C@@H]56)c3ccccc32)cc(OC)c1OC`, the pIC50 is 4.70 in assay [11], less than 4.30 in assay [14] and 4.81 in assay [16].

As for `O=C1/C(=C/c2cn(Cc3cccc(Cl)c3)c3cc(Cl)ccc23)CC[C@@H]2[C@H]3CCCN4CCC[C@@H](CN12)[C@@H]34`, the pIC50 in assay [11] is 4.62; in assay [14] it was 4.58; in [16] it was 4.63.

Turning to `O=C1/C(=C/c2cccn2Cc2ccc3ccccc3c2)CC[C@@H]2[C@H]3CCCN4CCC[C@@H](CN12)[C@@H]34`, the pIC50 in assay [11] is 4.83; in assay [14], 4.62; in assay [16], 4.69.

For `O=C1/C(=C/c2cn(Cc3cccc(Cl)c3)c3ccc(Br)cc23)CC[C@@H]2[C@H]3CCCN4CCC[C@@H](CN12)[C@@H]34`, the negative logarithm of the IC50 (pIC50) was 5.07 in assay [11], 4.77 in [14] and 5.01 in assay [16].

As for `CC(C)(C)c1cc(Cn2cccc2/C=C2\CC[C@@H]3[C@H]4CCCN5CCC[C@@H](CN3C2=O)[C@@H]45)cc(C(C)(C)C)c1`, the pIC50 in assay [11], in assay [14] and in assay [16] was less than 4.40 throughout.

Consider `Cc1cccc(Cn2cccc2/C=C2\CC[C@@H]3[C@H]4CCCN5CCC[C@@H](CN3C2=O)[C@@H]45)c1`, for which the figures for the pIC50 in assay [11], in assay [14] and in [16] were 4.61, 4.35 and 4.51, respectively.

On to `Cc1cccc(Cn2cc(/C=C3\CC[C@@H]4[C@H]5CCCN6CCC[C@@H](CN4C3=O)[C@@H]56)c3ccccc32)c1`, for which the pIC50 in assay [11] was 5.10; in assay [14] it was 5.03; in assay [16], 5.07.

Take `O=C1/C(=C/c2cn(Cc3ccccc3)c3ccccc23)CC[C@@H]2[C@H]3CCCN4CCC[C@@H](CN12)[C@@H]34`: the pIC50 in assay [11] is 4.97; in assay [14] it was 4.86; in assay [16], 4.92.

Regarding `COc1ccc(Cn2cc(/C=C3\CC[C@@H]4[C@H]5CCCN6CCC[C@@H](CN4C3=O)[C@@H]56)c3ccccc32)cc1OC`, the pIC50 is 4.94 in [11], 4.90 in assay [14] and 4.93 in [16].

With `O=C1/C(=C/c2ccc3c(ccn3Cc3ccc4ccccc4c3)c2)CC[C@@H]2[C@H]3CCCN4CCC[C@@H](CN12)[C@@H]34`, the pIC50 in [11] was 4.84; in [14], 4.52; in assay [16] it was 4.57.

Regarding `O=C1/C(=C/c2cn(Cc3ccc4ccccc4c3)c3ccccc23)CC[C@@H]2[C@H]3CCCN4CCC[C@@H](CN12)[C@@H]34`, the negative logarithm of the IC50 (pIC50) in assay [11] was 5.34; in assay [14], 5.07; in assay [16], 5.25.
